Screening data (PubChem BioAssay)
RGS4 block = inhibitors of human RGS4; P49798; HEK293 M3R/RGS4 inducible, Fluo-4 calcium flux; hits give high values; triggered by carbachol at its EC20; B-score at 10 µM; 310,000 compounds, 0.45% hits; AID 463165;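 active means B-score, a plate-corrected calcium signal, over three deviations above library mean, with baseline fluorescence within five deviations of library mean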;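 further: RGS4 expression induced by doxycycline in cells with stable M3 receptor; B-score is computed from the integrated fluorescence ratio over baseline after carbachol; higher B-score means a larger calcium signal and so more RGS4 inhibition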
Target sequence (P49798 whole entry, looked up): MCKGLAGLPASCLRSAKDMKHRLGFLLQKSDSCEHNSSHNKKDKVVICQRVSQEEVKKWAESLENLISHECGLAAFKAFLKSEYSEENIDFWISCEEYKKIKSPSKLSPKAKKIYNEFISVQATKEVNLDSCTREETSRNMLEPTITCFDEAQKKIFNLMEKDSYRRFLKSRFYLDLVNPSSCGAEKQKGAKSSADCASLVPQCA
MrgX1 allo act = allosterically activates human MrgX1 receptor signaling | Q96LB2 | MrgX1-HEK293, Fluo-4 calcium flux, FDSS; hits give high values | B-score at 10 µM | 310,000 compounds, 0.63% hits | AID 588675;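 active means plate-corrected calcium response at least 3 library SD above typical, normal starting fluorescence, not activating the receptor alone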;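 further: compound read alongside a low EC10 to EC30 dose of BAM8-22 agonist; peak minus trough fluorescence over baseline measured at the second addition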
MrgX1 ag = human MrgX1 receptor agonism, primary screen | B-score at 10 µM | 310,000 compounds, 0.44% hits | Q96LB2 | AID 588627 | MrgX1-HEK293 cells, Fluo-4 calcium fluorescence, agonist mode; hits give high values;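 active means calcium response B-score plate-corrected fluorescence ratio at least 3 library SD, with starting fluorescence B-score inside 5 SD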
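Assay system: stable human MrgX1 HEK293 cell line. Quantity: 15,000 cells per well. Schedule: cells plated overnight, dye loaded 0.5 h 37 °C, 0.5 h room temperature. Detection: Fluo-4 NW calcium-flux fluorescence, kinetic read. Read-out basis: peak-minus-minimum fluorescence over baseline, converted to B scores. Control set: positive and negative control wells on each plate.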
Kir21 inh = Kir2.1 (mouse) channel inhibition; P35561; HEK293-Kir2.1, FluxOR thallium flux fluorescence; hits give low values; B-score at 10 µM; 310,000 compounds, 0.85% hits; AID 1672;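 active means fluorescence ratio B-score at or below minus 3 SD of library scores, with starting-brightness B-score within 2 SD, cut at about -4.2 in these data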;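 further: channel flux triggered by added potassium and thallium sulfate stimulus; B-score of peak minus minimum fluorescence over baseline after thallium stimulus; more negative B-score means stronger Kir2.1 block with less thallium influx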
Target sequence (P35561 whole entry, looked up): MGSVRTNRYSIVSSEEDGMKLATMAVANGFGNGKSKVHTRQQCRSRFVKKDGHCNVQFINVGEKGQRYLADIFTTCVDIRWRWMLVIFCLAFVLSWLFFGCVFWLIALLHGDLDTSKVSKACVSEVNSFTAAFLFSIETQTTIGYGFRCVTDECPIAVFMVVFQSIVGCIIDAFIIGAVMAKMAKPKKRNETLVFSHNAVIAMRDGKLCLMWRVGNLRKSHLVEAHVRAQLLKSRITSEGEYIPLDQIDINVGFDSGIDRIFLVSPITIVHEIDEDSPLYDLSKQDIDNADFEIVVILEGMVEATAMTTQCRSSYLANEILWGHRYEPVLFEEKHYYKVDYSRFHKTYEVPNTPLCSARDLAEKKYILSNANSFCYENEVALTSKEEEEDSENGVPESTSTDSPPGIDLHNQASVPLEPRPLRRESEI
MrgX1 antag = blocks BAM8-22 activation of human MrgX1 receptor; MRGX1-HEK293 calcium flux, Fluo-4, BAM8-22 antagonism; hits give low values; B-score at 10 µM; 310,000 compounds, 1.3% hits;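 active means calcium-response B-score plate-corrected more than 3 library SD below zero, starting fluorescence within 5 deviations, no agonist response on first addition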;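 further: peak minus trough fluorescence over baseline after final BAM8-22 challenge near maximal dose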
RGS4 pot = potentiators or activators of RGS4; 310,000 compounds, 0.92% hits; HEK293 M3R/inducible RGS4, carbachol calcium flux Fluo4; hits give low values; B-score at 10 µM;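 active means B-score of the integrated calcium signal more than 4 SD below the library mean, with starting fluorescence not abnormally high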;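 further: negative B-score means reduced calcium response which marks RGS4 activation or potentiation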
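test system = HEK293 cells with stable M3R and inducible RGS4 | schedule = recording 10 s baseline at 1 Hz, 100 s post-agonist | technique = Fluo4-AM (2 µM) calcium-flux fluorescence, kinetic read | measure = Agonist-evoked peak-minus-minimum fluorescence over baseline, integrated ratio, B score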
MrgX1 antag conf = human MrgX1 receptor antagonism, re-confirmation screen; shares compounds with MrgX1 antag; 2,300 compounds, 19% hits; remaining BAM8-22 calcium response % of control (hits give low values), % at 10 µM; AID 602420; MrgX1-HEK293, BAM8-22 calcium flux, Fluo-4; hits give low values;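 active means remaining agonist calcium response no higher than 100% minus 3 SD of agonist-only control wells, with starting fluorescence near control levels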;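 further: agonist BAM8-22 given at a near maximal EC90 to ECmax level; peak minus minimum fluorescence divided by baseline after agonist addition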
HEK293 Ca flux = activity in parental HEK293 cells lacking MrgX1; shares compounds with MrgX1 antag; Fluo-4 calcium fluorescence, FDSS; fluorescence ratio F(max-min)/F0 at 10 µM; 4,000 compounds, 2% hits; AID 624111;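 active means duplicate-averaged calcium fluorescence ratio at least three times the standard deviation of buffer wells, a nonspecific response in parental cells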
HEK293 Ca counter = counter-screen for MrgX1 allosteric activators: effect in parental HEK293 cells | fluorescence ratio F(max-min)/F0 at 10 µM | AID 624114 | shares compounds with MrgX1 antag | 4,000 compounds, 0.4% hits | parental HEK293 calcium flux, Fluo-4 fluorescence ratio; hits give high values;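 active means calcium fluorescence ratio, averaged over duplicates, at least 3 SD of the buffer-well ratio, meaning a nonspecific response in receptor-free cells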;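 further: untransfected parental HEK293 lacking MrgX1 used as counterscreen for MrgX1 allosteric activators; fluorescence change taken during the second addition on a kinetic imager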
HEK293 Ca cntr2 = activity in parental HEK293 cells lacking MrgX1 receptor. shares compounds with MrgX1 antag. Fluo-4 calcium fluorescence (FDSS); hits give high values. fluorescence ratio F(max-min)/F0 at 10 µM. 4,000 compounds, 8.7% hits. AID 624115;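 active means calcium fluorescence ratio at least three times the spread of buffer wells, meaning a non-specific response in parental cells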
* = called active by the depositor; i = inactive; . = no result given. Sampled rows, rich in hits. Any-hit rate of the full collection: about 4.1%.

SMILES	RGS4 block	MrgX1 allo act	MrgX1 ag	Kir21 inh	MrgX1 antag	RGS4 pot	MrgX1 antag conf	HEK293 Ca flux	HEK293 Ca counter	HEK293 Ca cntr2
CC(=O)COc1ncnc2c(Cl)cc(Cl)cc12	i	i	i	1.27	-4.93*	i	i	i	i	i
O=c1c2cc([N+](=O)[O-])ccc2nc(CN2CCN(c3ccccn3)CC2)n1-c1ccccc1F	i	i	i	-0.01	i	i	.	.	.	.
CCOC(=O)c1cccc(NC(=O)CSc2nc(N)cc(N)n2)c1	i	i	i	-0.42	-7.68*	i	i	i	i	i
CC1CC(C)CN(C(=S)Nc2ccc(SC(F)F)cc2)C1 (centres undefined)	i	i	i	0.69	-4.99*	i	i	i	i	i
O=C(NCCO)c1cc2c([nH]c3ccccc32)c(-c2ccccc2)n1	i	i	i	-0.1	i	i	.	.	.	.
CC(=O)OCc1c(-c2ccccc2)c2cc([N+](=O)[O-])ccc2n1C	i	i	i	0.06	i	i	.	.	.	.
Cc1ccc(C)c(C(=O)CCC(=O)O)c1	i	i	i	0	i	i	.	.	.	.
Cc1ccccc1-c1nnnn1C1CCS(=O)(=O)C1 (centres undefined)	i	i	i	-0.4	-6.38*	i	i	i	i	i
COc1ccc(N2CCN(C3CCCCC3NS(=O)(=O)c3ccc(Cl)cc3)CC2)cc1 (centres undefined)	i	i	i	1.11	-7.57*	i	i	i	i	i
Cn1nc(C(=O)Nc2cccc(Cl)c2)cc1C(=O)Nc1cccc(Cl)c1	i	i	i	0.38	-4.75*	i	i	i	i	i
O=C1c2ccccc2-c2onc3ccc(Oc4ccccc4)c1c23	i	i	i	-0.26	-7.45*	i	74.0%*	i	i	i
Cc1c(NC(=S)NC(=O)CC(C)C)c(=O)n(-c2ccccc2)n1C	i	i	i	-0.64	i	i	.	.	.	.
CC(C)c1ccc2oc(-c3ccc(NC(=O)c4ncn[nH]4)cc3)nc2c1	i	i	i	-0.03	i	i	.	.	.	.
CC(C)Cc1ccc(C(C)C(=O)Nc2nccs2)cc1 (centres undefined)	i	i	i	1.58	-4.69*	i	72.0%*	i	i	i
O=C(NCc1ccc(Cl)cc1Cl)C1CCN(S(=O)(=O)c2ccc3c(c2)OCCCO3)CC1	i	i	i	0.02	-7.08*	i	i	i	i	i
Cn1c(NNC(=O)/C=C/c2ccc3c(c2)OCO3)cc(=O)n(C)c1=O	i	i	i	-0.05	i	i	.	.	.	.
COc1ccc2cc(C(=O)C3CCCN(Cc4ccccn4)C3)ccc2c1 (centres undefined)	i	i	i	-0.01	i	i	.	.	.	.
Cc1cccc(C)c1NC(=O)CNC(=O)C12CC3CC(CC(O)(C3)C1)C2	i	i	i	-1.03	-4.89*	i	i	i	i	i
CCc1nc(SCC(=O)Nc2cc(C)on2)c2c(=O)n(C)c(=O)n(C)c2n1	i	i	i	0.31	i	i	.	.	.	.
Cc1ncoc1C(=O)N1CCCC(C(=O)c2cccc(OC(C)C)c2)C1 (centres undefined)	i	i	i	-0.01	-6.08*	i	i	i	i	i
Cc1nnc(-c2cccc(Br)c2)c2cn(-c3ccccc3Cl)nc12	i	i	i	0.43	i	i	.	.	.	.
CC(C)(C)c1ccc(Oc2ccc(NC(=O)C3CC=CCC3C(=O)O)cc2)cc1 (centres undefined)	i	i	i	0.67	-9.01*	i	i	i	i	i
CCn1c(C)c2c([n+]1CC)CC(C)(C)CC2=O	i	i	i	1.14	i	i	.	.	.	.
Cn1nc(-c2ccccc2)cc1NC(=O)Nc1ccccc1F	i	i	i	-1.14	i	i	.	.	.	.
O=C(N/N=C/c1ccco1)c1cc([N+](=O)[O-])cc([N+](=O)[O-])c1	i	i	i	1.3	i	i	.	.	.	.
SMILES	RGS4 block	MrgX1 allo act	MrgX1 ag	Kir21 inh	MrgX1 antag	RGS4 pot	MrgX1 antag conf	HEK293 Ca flux	HEK293 Ca counter	HEK293 Ca cntr2
CCC1Sc2ccccc2N(CC(=O)NC2CC2)C1=O (centres undefined)	i	i	i	1.1	-6.98*	i	i	i	i	i
COc1ccc(CCNc2ncnc3c2oc2ccccc23)cc1OC	i	i	i	0.56	-4.63*	i	42.9%*	i	i	i
CCN1CCCc2cc(CN(CCN3CCOCC3)C(=S)Nc3ccccc3OC)ccc21	i	i	i	0.73	i	i	.	.	.	.
Cc1cc(C(=O)CSc2nnc(Cc3ccccc3)o2)c(C)n1Cc1ccc2c(c1)OCO2	i	i	i	0.35	-7.54*	i	i	i	i	i
O=C1/C(=C\c2cc(Cl)c(O)c(Cl)c2)SC(=S)N1Cc1ccccc1	i	i	i	-6.53	i	i	.	.	.	.
CCOCCCNCc1ccc(OC)cc1	i	i	i	1.41	i	i	.	.	.	.
CC(=O)c1ccc(NC(=O)C(C)NCc2ccccc2Cl)cc1 (centres undefined)	i	i	i	0.26	-6.23*	i	i	i	i	i
NCC(c1ccccc1)c1c[nH]c2ccccc12 (centres undefined)	i	i	i	-0.03	i	i	.	.	.	.
COc1ccc(C(=O)NCc2csc(C)n2)cc1OC1CCN(C(C)=O)CC1	i	i	i	-0.02	i	i	.	.	.	.
COc1ccc(-c2cc(C)no2)cc1S(=O)(=O)NCC(C)c1ccccc1 (centres undefined)	i	i	i	0.18	-6.66*	i	i	i	i	i
CCOC1(OCC)C(c2ccc(N)cc2)C(C#N)(C#N)C1(OCC)OCC (centres undefined)	i	i	i	-0.3	i	i	.	.	.	.
